Reference: ChEMBL document CHEMBL1149788, “Synthesis and biochemical evaluation of guanidino-alkyl-ribitol derivatives as nucleoside hydrolase inhibitors” (Eur J Med Chem, 2008)

Legend:
IAG-nucleoside hydrolase = molecular target: T1, IAG-nucleoside hydrolase (Trypanosoma vivax, UniProt Q9GPQ4); test: Inhibition of Trypanosoma vivax IAG-nucleoside hydrolase expressed in Escherichia coli WK6
T1 sequence (Q9GPQ4 whole entry): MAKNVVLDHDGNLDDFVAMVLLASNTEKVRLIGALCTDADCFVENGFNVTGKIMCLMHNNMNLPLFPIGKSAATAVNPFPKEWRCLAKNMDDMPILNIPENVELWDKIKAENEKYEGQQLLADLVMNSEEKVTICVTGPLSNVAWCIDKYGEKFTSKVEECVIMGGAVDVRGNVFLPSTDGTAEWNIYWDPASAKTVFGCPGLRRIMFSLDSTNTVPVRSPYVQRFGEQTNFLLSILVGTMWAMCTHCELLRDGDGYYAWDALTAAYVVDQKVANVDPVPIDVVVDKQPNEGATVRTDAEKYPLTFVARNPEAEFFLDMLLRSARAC
How it was run: (§1)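 His6-tagged enzyme purified by Ni-NTA then Superdex-200 gel filtration; concentration per monomer from ε280 47752 M⁻¹ cm⁻¹. Initial rates of hydrolysis of fixed p-nitrophenyl-β-D-ribofuranoside at ≥5 inhibitor concentrations, 50 mM phosphate pH 7.0, 35 °C. p-Nitrophenolate release read at 400 nm (ε 12 mM⁻¹ cm⁻¹). Ki from competitive-inhibition fit via Dixon plot (1/vi vs I).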

[1] = molecular target: T2, IAG-nucleoside hydrolase (Trypanosoma vivax) (UniProt Q9GPQ4); test: Binding affinity to Trypanosoma vivax IAG-nucleoside hydrolase; how it was run: as §1
T2 sequence (whole entry): T1 sequence (Q9GPQ4 whole entry)

SMILES	Ki (IAG-nucleoside hydrolase) [µM]	Activity [1] [mM]
NC(=O)[C@@H]1O[C@H](CO)[C@H](O)[C@@H]1O	4500	
C[N+](C)(C)C[C@@H]1O[C@H](CO)[C@@H](O)[C@H]1O	1280	
NC(N)=NC[C@@H]1O[C@H](CO)[C@@H](O)[C@H]1O	545	
CC(C[C@@H]1O[C@H](CO)[C@@H](O)[C@H]1O)N=C(N)N (some centres undefined)	685	
NC(N)=NCCC[C@@H]1O[C@H](CO)[C@@H](O)[C@H]1O	677	
O[C@@H]1[C@H](O)[C@H](O)CO[C@H]1O		148

The remaining molecules from weak to strong by Ki (IAG-nucleoside hydrolase), led by results:

Ki (IAG-nucleoside hydrolase) [µM]	Activity [1] [mM]	SMILES
309		NC(N)=NCC[C@@H]1O[C@H](CO)[C@@H](O)[C@H]1O
286		NC(N)=NCCN1C[C@H](O)[C@H](O)[C@H]1CO
59		OCC1[C@@H](O)[C@@H](O)CN1Cc1ccccc1 (single isomer, unassigned)
40		N=C(N)NCCCN1C[C@H](O)[C@H](O)[C@H]1CO
18		N=C(N)NCC[C@@H]1N[C@H](CO)[C@@H](O)[C@H]1O
7		N=C(N)Nc1ccc(CN2C[C@H](O)[C@H](O)[C@H]2CO)cc1
6.7		N=C(N)c1ccc(CN2C[C@H](O)[C@H](O)[C@H]2CO)cc1
6.1		OC[C@H]1NC[C@H](O)[C@@H]1O [IMINORIBITOL]
